Measured values reported in ChEMBL document CHEMBL1157032, “Synthesis and antimicrobial activity of novel pyrazolo[3,4-d]pyrimidin derivatives” (2010).
Values after ≈ are worked out from the molar mass of the structure shown. Active and inactive are the calls of the source. The calls are words filed in the database; no cut-off is given here.

How the values were obtained:
Type in all cases: functional
Serratia marcescens [1] = assay: Antimicrobial activity against Serratia marcescens MTCC 86 after 24 hrs; settings: MTCC 86, 24 h
Summary of the method: (§1)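 Agar well diffusion on Mueller Hinton agar seeded with 0.1 mL of a 10⁵ cfu/mL bacterial suspension in 0.85% sterile saline. 6 mm wells received 0.1 mL of each compound dilution in DMSO (1% DMSO; DMSO alone as control). Plates were incubated 24 h at 37 ± 0.5 °C. Read-out was zone of inhibition in mm. MIC was taken as the lowest concentration giving complete growth inhibition.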

Aspergillus niger [2] = assay: Antimicrobial activity against Aspergillus niger MTCC 1781 at MIC after 48 hrs by agar diffusion method
Summary of the method: (§2)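 Fungal spore suspensions in sterile distilled water were adjusted to 10⁶ cfu/mL, and 0.1 mL was spread on Sabouraud dextrose agar. 6 mm wells were filled with 0.1 mL of compound dilution in DMSO (1% DMSO; DMSO-only control). Plates were incubated 48 h at 28 ± 0.2 °C, and inhibition zones were measured in mm. MIC was the lowest concentration completely inhibiting growth.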

Klebsiella pneumoniae [3] = assay: Antimicrobial activity against Klebsiella pneumoniae NCIM 2957 after 24 hrs; settings: NCIM 2957, 24 h; summary of the method: as §1
Proteus vulgaris [4] = assay: Antimicrobial activity against Proteus vulgaris MTCC 1771 after 24 hrs; settings: MTCC 1771, 24 h; summary of the method: as §1
Candida albicans [5] = assay: Antimicrobial activity against Candida albicans MTCC 227 at MIC after 48 hrs by agar diffusion method; summary of the method: as §2
Bacillus subtilis [6] = assay: Antimicrobial activity against Bacillus subtilis MTCC 1789 after 24 hrs; settings: MTCC 1789, 24 h; summary of the method: as §1
Pseudomonas aeruginosa = assay: Antimicrobial activity against Pseudomonas aeruginosa MTCC 2488 after 24 hrs; settings: MTCC 2488, 24 h; summary of the method: as §1
Aspergillus flavus [7] = assay: Antimicrobial activity against Aspergillus flavus MTCC 2501 after 48 hrs; settings: MTCC 2501, 48 h; summary of the method: as §2
Priestia megaterium [8] = assay: Antimicrobial activity against Bacillus megaterium MTCC 1684 at MIC after 24 hrs by agar diffusion method; summary of the method: as §1
Trichoderma viride [9] = assay: Antimicrobial activity against Trichoderma viride MTCC 167 at MIC after 48 hrs by agar diffusion method; summary of the method: as §2
Escherichia coli [10] = assay: Antimicrobial activity against Escherichia coli MTCC 1650 at MIC after 24 hrs by agar diffusion method; summary of the method: as §1
Aspergillus flavus [11] = assay: Antimicrobial activity against Aspergillus flavus MTCC 2501 at MIC after 48 hrs by agar diffusion method; summary of the method: as §2
Priestia megaterium [12] = assay: Antimicrobial activity against Bacillus megaterium MTCC 1684 after 24 hrs; settings: MTCC 1684, 24 h; summary of the method: as §1
Penicillium chrysogenum [13] = assay: Antimicrobial activity against Penicillium chrysogenum MTCC 1996 at MIC after 48 hrs by agar diffusion method; summary of the method: as §2
Trichoderma viride [14] = assay: Antimicrobial activity against Trichoderma viride MTCC 167 after 48 hrs; settings: MTCC 167, 48 h; summary of the method: as §2
Candida albicans [15] = assay: Antimicrobial activity against Candida albicans MTCC 227 after 48 hrs; settings: MTCC 227, 48 h; summary of the method: as §2
Serratia marcescens [16] = assay: Antimicrobial activity against Serratia marcescens MTCC 86 at MIC after 24 hrs by agar diffusion method; summary of the method: as §1
Penicillium chrysogenum [17] = assay: Antimicrobial activity against Penicillium chrysogenum MTCC 1996 after 48 hrs; settings: MTCC 1996, 48 h; summary of the method: as §2
Aspergillus niger [18] = assay: Antimicrobial activity against Aspergillus niger MTCC 1781 after 48 hrs; settings: MTCC 1781, 48 h; summary of the method: as §2
Staphylococcus aureus [19] = assay: Antimicrobial activity against Staphylococcus aureus MTCC 96 at MIC after 24 hrs by agar diffusion method; summary of the method: as §1
Bacillus subtilis [20] = assay: Antimicrobial activity against Bacillus subtilis MTCC 1789 at MIC after 24 hrs by agar diffusion method; summary of the method: as §1
Staphylococcus aureus [21] = assay: Antimicrobial activity against Staphylococcus aureus MTCC 96 after 24 hrs; settings: MTCC 96, 24 h; summary of the method: as §1
Escherichia coli [22] = assay: Antimicrobial activity against Escherichia coli MTCC 1650 after 24 hrs; settings: MTCC 1650, 24 h; summary of the method: as §1
Klebsiella pneumoniae [23] = assay: Antimicrobial activity against Klebsiella pneumoniae NCIM 2957 at MIC after 24 hrs by agar diffusion method; summary of the method: as §1
Proteus vulgaris [24] = assay: Antimicrobial activity against Proteus vulgaris MTCC 1771 at MIC after 24 hrs by agar diffusion method; summary of the method: as §1

SMILES	MIC (Serratia marcescens [1])	inhibition zone (IZ) (Aspergillus niger [2])	MIC (Klebsiella pneumoniae [3])	MIC (Proteus vulgaris [4])	inhibition zone (IZ) (Candida albicans [5])	MIC (Bacillus subtilis [6])	MIC (Pseudomonas aeruginosa)	MIC (Aspergillus flavus [7])	inhibition zone (IZ) (Priestia megaterium [8])	inhibition zone (IZ) (Trichoderma viride [9])	inhibition zone (IZ) (Escherichia coli [10])	inhibition zone (IZ) (Aspergillus flavus [11])	MIC (Priestia megaterium [12])	inhibition zone (IZ) (Penicillium chrysogenum [13])	MIC (Trichoderma viride [14])	MIC (Candida albicans [15])	inhibition zone (IZ) (Serratia marcescens [16])	MIC (Penicillium chrysogenum [17])	MIC (Aspergillus niger [18])	inhibition zone (IZ) (Staphylococcus aureus [19])	other results
Nc1n[nH]c2nc3scc(-c4cc(Cl)cc(I)c4O)n3c(=O)c12	50 µg/mL (≈ 109 µM)	inactive	50 µg/mL (≈ 109 µM)	50 µg/mL (≈ 109 µM)	inactive	50 µg/mL (≈ 109 µM)	50 µg/mL (≈ 109 µM)	250 µg/mL (≈ 544 µM)	inactive	21 mm	inactive	inactive	50 µg/mL (≈ 109 µM)	14 mm	250 µg/mL (≈ 544 µM)	250 µg/mL (≈ 544 µM)	inactive	250 µg/mL (≈ 544 µM)	250 µg/mL (≈ 544 µM)	16 mm	inhibition zone (IZ) (Bacillus subtilis [20]): 14 mm; MIC (Staphylococcus aureus [21]): 50 µg/mL (≈ 109 µM); MIC (Escherichia coli [22]): 50 µg/mL (≈ 109 µM)
Nc1n[nH]c2nc3scc(-c4ccc(Br)cc4)n3c(=O)c12	50 µg/mL (≈ 138 µM)	10 mm	50 µg/mL (≈ 138 µM)	50 µg/mL (≈ 138 µM)	10 mm	50 µg/mL (≈ 138 µM)	50 µg/mL (≈ 138 µM)	250 µg/mL (≈ 690 µM)	inactive	27 mm	14 mm	10 mm	50 µg/mL (≈ 138 µM)	15 mm	250 µg/mL (≈ 690 µM)	250 µg/mL (≈ 690 µM)	inactive	250 µg/mL (≈ 690 µM)	250 µg/mL (≈ 690 µM)	18 mm	inhibition zone (IZ) (Klebsiella pneumoniae [23]): inactive; inhibition zone (IZ) (Proteus vulgaris [24]): inactive; inhibition zone (IZ) (Bacillus subtilis [20]): inactive; MIC (Staphylococcus aureus [21]): 50 µg/mL (≈ 138 µM); MIC (Escherichia coli [22]): 50 µg/mL (≈ 138 µM)
Nc1n[nH]c2nc3scc(-c4cc(Cl)cc(Br)c4O)n3c(=O)c12	50 µg/mL (≈ 121 µM)	inactive	50 µg/mL (≈ 121 µM)	50 µg/mL (≈ 121 µM)	16 mm	50 µg/mL (≈ 121 µM)	50 µg/mL (≈ 121 µM)	250 µg/mL (≈ 606 µM)	inactive	26 mm	11 mm	11 mm	50 µg/mL (≈ 121 µM)	28 mm	250 µg/mL (≈ 606 µM)	250 µg/mL (≈ 606 µM)	15 mm	250 µg/mL (≈ 606 µM)	250 µg/mL (≈ 606 µM)	16 mm	inhibition zone (IZ) (Klebsiella pneumoniae [23]): 9 mm; inhibition zone (IZ) (Proteus vulgaris [24]): inactive; inhibition zone (IZ) (Bacillus subtilis [20]): inactive; MIC (Staphylococcus aureus [21]): 50 µg/mL (≈ 121 µM); MIC (Escherichia coli [22]): 50 µg/mL (≈ 121 µM)
Cc1cc(-c2csc3nc4[nH]nc(N)c4c(=O)n23)c(O)cc1Cl	50 µg/mL (≈ 144 µM)	9 mm	50 µg/mL (≈ 144 µM)	50 µg/mL (≈ 144 µM)	17 mm	50 µg/mL (≈ 144 µM)	50 µg/mL (≈ 144 µM)	250 µg/mL (≈ 719 µM)	inactive	27 mm	12 mm	12 mm	50 µg/mL (≈ 144 µM)	32 mm	250 µg/mL (≈ 719 µM)	250 µg/mL (≈ 719 µM)	inactive	250 µg/mL (≈ 719 µM)	250 µg/mL (≈ 719 µM)	inactive	inhibition zone (IZ) (Bacillus subtilis [20]): inactive; MIC (Staphylococcus aureus [21]): 50 µg/mL (≈ 144 µM); MIC (Escherichia coli [22]): 50 µg/mL (≈ 144 µM)
